According to ChEMBL document CHEMBL1142163 (Antimicrob Agents Chemother, 2007):

What was measured:
[1] = tested on: Candida albicans; assay: Growth inhibition of Candida albicans ATCC 95020 at 0.2 to 25 mg/L; assay type: functional
Outline: (§1)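 Agar-well diffusion bioassay. Overnight YPD culture at 35°C was diluted to 1.5 x 10^7 CFU/ml inoculum. Agar contained yeast nitrogen base, glucose and phosphate buffer pH 5.5. Wells held 25 µl spiked plasma standards (8 points, 0.2–25 mg/liter). Plates stood 2 h at 4°C for diffusion, then 14 h at 35°C. Inhibition zones: four diameters by caliper.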

[2] = tested on: Kluyveromyces marxianus; assay: Growth inhibition of Candida kefyr B11501 at 0.2 to 25 mg/L; assay type: functional; outline: as §1
[3] = tested on: Candida albicans; assay: Growth inhibition of Candida albicans mutant DSY2621 at 0.2 to 25 mg/L; assay type: functional; outline: as §1
[4] = Cmax in leukemic patient with pulmonary aspergillosis at 200 mg twice daily, po on day 7; assay type: ADME, organism-based; design: dose 200 mg, route oral; settings: human, in vivo
Outline: (§2)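 Patients' citrated blood drawn just before and 2, 4, 6 and 12 h after a dose on days 2, 7 and 14 of therapy. Plasma was analysed by HPLC: acetonitrile precipitation, C18 column, UV detection at 255 nm. AUC over the 0–12 h dosing interval used the linear trapezoidal rule during rise and the log trapezoidal rule during decay. Cmax and trough were summarised descriptively.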

[5] = AUC in leukemic patient with pulmonary aspergillosis at 200 mg twice daily, po on day 7; assay type: ADME, organism-based; settings: human, plasma; outline: as §2
[6] = tested on: Homo sapiens; assay: Trough concentration in leukemic patient with pulmonary aspergillosis at 200 mg twice daily, po on day 7; assay type: ADME, organism-based; settings: in vivo; outline: as §2
[7] = Cmax in leukemic patient with pulmonary aspergillosis at 200 mg twice daily, po on day 14; assay type: ADME, organism-based; design: dose 200 mg, route oral; settings: human, in vivo; outline: as §2
[8] = AUC in leukemic patient with pulmonary aspergillosis at 200 mg twice daily, po on day 14; assay type: ADME, organism-based; settings: human, plasma; outline: as §2
[9] = tested on: Homo sapiens; assay: Trough concentration in leukemic patient with pulmonary aspergillosis at 200 mg twice daily, po on day 14; assay type: ADME, organism-based; settings: in vivo; outline: as §2
[10] = AUC in leukemic neutropenic patient with pulmonary aspergillosis at 300 mg twice daily, po on day 1; assay type: ADME, organism-based; settings: human, plasma
[11] = AUC in leukemic neutropenic patient with pulmonary aspergillosis at 300 mg twice daily, po on day 7; assay type: ADME, organism-based; settings: human, plasma; outline: as §2
[12] = tested on: Homo sapiens; assay: Trough level in leukemic neutropenic patient with pulmonary aspergillosis at 300 mg twice daily, po; assay type: ADME, organism-based; settings: in vivo; outline: as §2
[13] = Cmax in patient with invasive mycoses on day 1; assay type: ADME, organism-based; settings: human, in vivo
[14] = organism: Homo sapiens; assay: Trough level in patient with invasive mycoses on day 1; assay type: ADME, organism-based; settings: in vivo
[15] = Cmax in leukemic neutropenic patient with pulmonary aspergillosis at 300 mg twice daily, po; assay type: ADME, organism-based; design: dose 300 mg, route oral; settings: human, in vivo; outline: as §2

Structure (SMILES): C[C@@H](c1ncncc1F)[C@](O)(Cn1cncn1)c1ccc(F)cc1F [VORICONAZOLE]
- Inhibition [1]: 21 mm
- Inhibition [2]: 23 mm
- Inhibition [3]: 17 mm
- Cmax [4]: 1900 ng/mL
- AUC [5]: 12900 ng·h/mL
- Cmin [6]: 500 ng/mL
- Cmax [7]: 300 ng/mL
- AUC [8]: 2900 ng·h/mL
- Cmin [9]: 200 ng/mL
- AUC [10]: 43000 ng·h/mL
- AUC [11]: 40500 ng·h/mL
- Cmin [12]: 2600 ng/mL
- Cmax [13]: 6000 ng/mL
- Cmin [14]: 3000 ng/mL
- Cmax [15]: 4300 ng/mL
